Measured values as given in ChEMBL document CHEMBL5303300, “EUbOPEN Chemogenomics Library - Multiplex” (2023).
Where “and” joins values, the source holds several entries; their conditions need not be identical. Identical values can stand only once.

Test system: U2OS
Experiment: Multiplex assay against U2OS
Format: toxicity, cell-based
Conditions: human, number of replicates 2
Procedure, shortened: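 Per cents of healthy-nucleus cells form the tubulin, mitochondrial-mass and membrane-permeability phenotype values. Live cells were stained at seeding with Hoechst33342, BioTracker Green Microtubule Cytoskeleton Dye, MitoTracker Red and Annexin V Alexa Fluor 680. After compound addition they were imaged on a CQ1 microscope at 37°C and 5% CO2, and CellPathfinder machine-learning gating split them into Hoechst high-intensity objects or normal cells, normal cells into healthy, pyknosed or fragmented nuclei, and pyknosed cells into mitotic or apoptotic.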

[1] = 12 h, 1 µM, compound concentration 1 uM
[2] = 12 h, 10 µM, compound concentration 10 uM
[3] = 24 h, 1 µM, compound concentration 1 uM
[4] = 24 h, 10 µM, compound concentration 10 uM
[5] = 48 h, 1 µM, compound concentration 1 uM
[6] = 48 h, 10 µM, compound concentration 10 uM

COc1cc(C(=O)NC2CCN(C)CC2)ccc1Nc1ncc(C(F)(F)F)c(NCc2ccc(C)cc2N(C)S(C)(=O)=O)n1.O=CO.O=CO
Population Apoptotic (%) [1]: 50% and 69% | Population Fragmented Nuclei (%) [1]: 6% and 5% | Population Healthy Nuclei (%) [1]: 81% and 80% | Population Hoechst High Intensity Objects (%) [1]: 0% | Population Membrane Permeable-Phenotype (%) [1]: 7% and 20% | Population Mitotic Cells (%) [1]: 50% and 30% | Population Normal (%) [1]: 100% | Population Pyknosed Nuclei (%) [1]: 12% and 14% | Population Tubulin-Different-Phenotype (%) [1]: 38% and 40% | Population Apoptotic (%) [2]: 66% and 81% | Population Healthy Nuclei (%) [2]: 25% | Population Hoechst High Intensity Objects (%) [2]: 1% and 3% | Population Membrane Permeable-Phenotype (%) [2]: 38% and 48% | Population Mitochondria Different-Phenotype (%) [2]: 84% and 69% | Population Mitotic Cells (%) [2]: 33% and 18% | Population Normal (%) [2]: 98% and 96% | Population Pyknosed Nuclei (%) [2]: 47% and 66% | Population Tubulin-Different-Phenotype (%) [2]: 100% and 96% | Population Apoptotic (%) [3]: 42% and 74% | Population Fragmented Nuclei (%) [3]: 4% and 5% | Population Healthy Nuclei (%) [3]: 74% and 79% | Population Hoechst High Intensity Objects (%) [3]: 0% | Population Membrane Permeable-Phenotype (%) [3]: 4% and 8% | Population Mitochondria Different-Phenotype (%) [3]: 30% and 36% | Population Mitotic Cells (%) [3]: 57% and 25% | Population Normal (%) [3]: 100% | Population Pyknosed Nuclei (%) [3]: 21% and 15% | Population Tubulin-Different-Phenotype (%) [3]: 26% and 35% | Population Apoptotic (%) [4]: 96% and 93% | Population Healthy Nuclei (%) [4]: 6% and 7% | Population Hoechst High Intensity Objects (%) [4]: 3% and 5% | Population Membrane Permeable-Phenotype (%) [4]: 75% and 80% | Population Mitochondria Different-Phenotype (%) [4]: 100% and 86% | Population Mitotic Cells (%) [4]: 4% and 6% | Population Normal (%) [4]: 96% and 94% | Population Pyknosed Nuclei (%) [4]: 43% and 78% | Population Tubulin-Different-Phenotype (%) [4]: 100% and 93% | Population Apoptotic (%) [5]: 64% and 83% | Population Fragmented Nuclei (%) [5]: 12% and 4% | Population Healthy Nuclei (%) [5]: 50% and 68% | Population Hoechst High Intensity Objects (%) [5]: 1% and 0% | Population Membrane Permeable-Phenotype (%) [5]: 6% and 7% | Population Mitochondria Different-Phenotype (%) [5]: 20% and 28% | Population Mitotic Cells (%) [5]: 35% and 16% | Population Normal (%) [5]: 98% and 99% | Population Pyknosed Nuclei (%) [5]: 37% and 26% | Population Tubulin-Different-Phenotype (%) [5]: 24% and 46% | Population Apoptotic (%) [6]: 92% | Population Healthy Nuclei (%) [6]: 5% and 9% | Population Hoechst High Intensity Objects (%) [6]: 0% and 3% | Population Membrane Permeable-Phenotype (%) [6]: 100% and 73% | Population Mitochondria Different-Phenotype (%) [6]: 66% and 73% | Population Mitotic Cells (%) [6]: 7% | Population Normal (%) [6]: 100% and 96% | Population Pyknosed Nuclei (%) [6]: 49% and 76% | Population Tubulin-Different-Phenotype (%) [6]: 100%

CN1CCN(c2ccc(-n3cc(-c4ccncc4OCC4CCNCC4)cn3)cc2)CC1
Population Apoptotic (%) [1]: 100% and 71% | Population Healthy Nuclei (%) [1]: 63% and 82% | Population Hoechst High Intensity Objects (%) [1]: 0% | Population Membrane Permeable-Phenotype (%) [1]: 6% and 1% | Population Mitochondria Different-Phenotype (%) [1]: 3% and 2% | Population Normal (%) [1]: 100% | Population Pyknosed Nuclei (%) [1]: 2% and 10% | Population Tubulin-Different-Phenotype (%) [1]: 75% and 77% | Population Apoptotic (%) [2]: 80% | Population Healthy Nuclei (%) [2]: 48% and 67% | Population Hoechst High Intensity Objects (%) [2]: 1% and 0% | Population Membrane Permeable-Phenotype (%) [2]: 0% and 5% | Population Mitochondria Different-Phenotype (%) [2]: 7% and 16% | Population Mitotic Cells (%) [2]: 20% and 19% | Population Normal (%) [2]: 98% and 99% | Population Pyknosed Nuclei (%) [2]: 17% and 22% | Population Tubulin-Different-Phenotype (%) [2]: 21% and 36% | Population Apoptotic (%) [3]: 100% and 78% | Population Healthy Nuclei (%) [3]: 69% and 84% | Population Hoechst High Intensity Objects (%) [3]: 0% | Population Membrane Permeable-Phenotype (%) [3]: 4% and 1% | Population Mitochondria Different-Phenotype (%) [3]: 2% and 1% | Population Mitotic Cells (%) [3]: 0% and 21% | Population Normal (%) [3]: 100% | Population Pyknosed Nuclei (%) [3]: 3% and 11% | Population Tubulin-Different-Phenotype (%) [3]: 72% and 85% | Population Apoptotic (%) [4]: 76% and 88% | Population Fragmented Nuclei (%) [4]: 34% and 12% | Population Healthy Nuclei (%) [4]: 25% and 32% | Population Hoechst High Intensity Objects (%) [4]: 1% and 0% | Population Membrane Permeable-Phenotype (%) [4]: 6% and 8% | Population Mitochondria Different-Phenotype (%) [4]: 18% and 26% | Population Mitotic Cells (%) [4]: 24% and 11% | Population Normal (%) [4]: 98% and 100% | Population Pyknosed Nuclei (%) [4]: 39% and 55% | Population Tubulin-Different-Phenotype (%) [4]: 31% and 48% | Population Apoptotic (%) [5]: 54% and 86% | Population Healthy Nuclei (%) [5]: 51% and 86% | Population Hoechst High Intensity Objects (%) [5]: 0% | Population Membrane Permeable-Phenotype (%) [5]: 5% and 0% | Population Mitochondria Different-Phenotype (%) [5]: 1% | Population Normal (%) [5]: 100% | Population Pyknosed Nuclei (%) [5]: 10% and 9% | Population Tubulin-Different-Phenotype (%) [5]: 78% and 88% | Population Apoptotic (%) [6]: 90% | Population Healthy Nuclei (%) [6]: 13% and 21% | Population Hoechst High Intensity Objects (%) [6]: 0% and 1% | Population Membrane Permeable-Phenotype (%) [6]: 55% and 60% | Population Mitochondria Different-Phenotype (%) [6]: 55% and 60% | Population Mitotic Cells (%) [6]: 9% | Population Normal (%) [6]: 100% and 98% | Population Pyknosed Nuclei (%) [6]: 44% and 69% | Population Tubulin-Different-Phenotype (%) [6]: 88% and 65% | Total Cell Count [6]: 69 and 181
